According to ChEMBL document CHEMBL3286277, “Discovery of N-sulfonyl-7-azaindoline derivatives as potent, orally available and selective M(4) muscarinic acetylcholine receptor agonists” (Bioorg Med Chem Lett, 2014):
Calls of active or inactive are those of the source. The calls are words filed in the database; no cut-off is given here.

What was measured:
[1] = biological target: T1, Muscarinic acetylcholine receptor M4 (Homo sapiens) (UniProt P08173); assay: Agonist activity at human muscarinic acetylcholine receptor M4 expressed in CHO cells assessed as calcium mobilization at 0.3 uM by FLIPR assay relative to acetylcholine; format: functional, cell-based
T1 sequence (whole entry): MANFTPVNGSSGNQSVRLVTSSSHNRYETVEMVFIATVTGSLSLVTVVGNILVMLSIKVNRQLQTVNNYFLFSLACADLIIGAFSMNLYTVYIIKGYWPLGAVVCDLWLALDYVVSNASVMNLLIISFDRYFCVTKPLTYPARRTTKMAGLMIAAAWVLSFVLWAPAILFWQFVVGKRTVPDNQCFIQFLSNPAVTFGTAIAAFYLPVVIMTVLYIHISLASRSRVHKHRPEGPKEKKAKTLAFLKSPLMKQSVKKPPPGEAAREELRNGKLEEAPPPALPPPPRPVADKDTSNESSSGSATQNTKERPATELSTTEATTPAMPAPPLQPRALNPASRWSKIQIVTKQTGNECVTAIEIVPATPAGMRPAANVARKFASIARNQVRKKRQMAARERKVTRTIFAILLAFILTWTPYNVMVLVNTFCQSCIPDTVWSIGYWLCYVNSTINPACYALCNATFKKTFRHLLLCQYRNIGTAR

[2] = biological target: T2, Muscarinic acetylcholine receptor M1 (Homo sapiens) (UniProt P11229); assay: Agonist activity at human muscarinic acetylcholine receptor M1 expressed in CHO cells assessed as calcium mobilization at 0.3 uM by FLIPR assay relative to acetylcholine; format: functional, cell-based
T2 sequence (whole entry): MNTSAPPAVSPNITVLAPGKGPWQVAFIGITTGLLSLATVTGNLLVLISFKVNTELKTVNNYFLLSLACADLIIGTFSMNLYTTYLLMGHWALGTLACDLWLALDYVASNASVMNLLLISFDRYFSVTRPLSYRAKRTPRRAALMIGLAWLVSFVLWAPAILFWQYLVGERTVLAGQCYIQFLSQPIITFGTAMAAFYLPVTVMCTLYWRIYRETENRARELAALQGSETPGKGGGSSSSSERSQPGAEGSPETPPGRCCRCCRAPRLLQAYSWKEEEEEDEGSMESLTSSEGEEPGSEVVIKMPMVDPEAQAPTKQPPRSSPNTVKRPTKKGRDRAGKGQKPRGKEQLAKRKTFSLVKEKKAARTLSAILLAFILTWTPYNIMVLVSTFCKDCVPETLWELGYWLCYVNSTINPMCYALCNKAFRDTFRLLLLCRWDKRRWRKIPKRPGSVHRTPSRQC

[3] = biological target: T3, Muscarinic acetylcholine receptor M2 (Homo sapiens) (UniProt P08172); assay: Agonist activity at human muscarinic acetylcholine receptor M2 expressed in CHO cells assessed as calcium mobilization at 0.3 uM by FLIPR assay relative to acetylcholine; format: functional, cell-based
T3 sequence (whole entry): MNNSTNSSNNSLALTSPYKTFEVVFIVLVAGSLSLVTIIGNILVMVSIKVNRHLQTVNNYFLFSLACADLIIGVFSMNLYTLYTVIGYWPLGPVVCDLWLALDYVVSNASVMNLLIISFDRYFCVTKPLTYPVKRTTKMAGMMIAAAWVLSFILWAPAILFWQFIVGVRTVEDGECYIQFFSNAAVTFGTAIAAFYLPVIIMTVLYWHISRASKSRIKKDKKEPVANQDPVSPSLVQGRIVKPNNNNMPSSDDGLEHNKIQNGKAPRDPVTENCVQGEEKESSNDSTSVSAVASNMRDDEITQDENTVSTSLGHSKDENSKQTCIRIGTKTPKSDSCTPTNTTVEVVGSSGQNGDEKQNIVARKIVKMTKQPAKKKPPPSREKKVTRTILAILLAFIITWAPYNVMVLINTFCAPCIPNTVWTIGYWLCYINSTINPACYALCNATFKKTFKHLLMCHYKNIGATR

[4] = biological target: Muscarinic acetylcholine receptor M3 (Homo sapiens) (UniProt P20309); assay: Agonist activity at human muscarinic acetylcholine receptor M3 expressed in CHO cells assessed as calcium mobilization at 0.3 uM by FLIPR assay relative to acetylcholine; format: functional, cell-based
[5] = biological target: Voltage-gated inwardly rectifying potassium channel KCNH2 (Homo sapiens, UniProt Q12809); assay: Inhibition of human ERG tail current after 5 mins by patch-clamp method
[6] = biological target: T2, Muscarinic acetylcholine receptor M1 (Homo sapiens); assay: Competitive antagonist activity at human muscarinic acetylcholine receptor M1 expressed in CHO cells assessed as inhibition of ACh-induced calcium mobilization; format: functional, cell-based
[7] = Oral bioavailability in rat at 1 mg/kg; format: ADME, organism-based; details: in vivo
[8] = biological target: T4, Alpha-1D adrenergic receptor (Homo sapiens) (UniProt P25100); assay: Binding affinity to human adrenaline alpha-1D receptor at 3 uM by radioligand displacement assay relative to control
T4 sequence (whole entry): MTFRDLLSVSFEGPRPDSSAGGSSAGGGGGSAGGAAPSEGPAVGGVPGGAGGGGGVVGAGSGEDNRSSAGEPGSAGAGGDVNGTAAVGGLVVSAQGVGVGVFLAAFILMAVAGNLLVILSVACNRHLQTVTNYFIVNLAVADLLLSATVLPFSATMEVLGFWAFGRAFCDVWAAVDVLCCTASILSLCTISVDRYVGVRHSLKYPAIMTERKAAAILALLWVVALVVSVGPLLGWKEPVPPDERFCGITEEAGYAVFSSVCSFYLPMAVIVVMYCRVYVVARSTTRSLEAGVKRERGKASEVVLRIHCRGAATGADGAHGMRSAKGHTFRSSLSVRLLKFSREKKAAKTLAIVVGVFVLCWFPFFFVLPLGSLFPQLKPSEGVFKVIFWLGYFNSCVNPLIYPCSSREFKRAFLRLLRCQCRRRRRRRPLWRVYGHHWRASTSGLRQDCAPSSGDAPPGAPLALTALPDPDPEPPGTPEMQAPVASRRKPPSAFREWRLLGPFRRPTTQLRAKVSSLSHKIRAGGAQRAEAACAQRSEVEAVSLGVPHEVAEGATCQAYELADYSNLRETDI

P-gp = assay: Activity of p-gp (unknown origin) assessed as efflux ratio; format: ADME; details: human, not told
[9] = biological target: D(2) dopamine receptor (Homo sapiens) (UniProt P14416); assay: Binding affinity to human dopamine D2 receptor at 3 uM by radioligand displacement assay relative to control
[10] = biological target: T5, Muscarinic acetylcholine receptor M4 (Homo sapiens, UniProt P08173); assay: Agonist activity at human muscarinic acetylcholine receptor M4 expressed in CHO cells assessed as calcium mobilization by FLIPR assay; format: functional, cell-based
T5 sequence (P08173 whole entry): T1 sequence (whole entry)

[11] = biological target: T1, Muscarinic acetylcholine receptor M4 (Homo sapiens); assay: Intrinsic activity at human muscarinic acetylcholine receptor M4 expressed in CHO cells assessed as calcium mobilization by FLIPR assay relative to acetylcholine; format: functional, cell-based
Rattus norvegicus = assay: Antipsychotic activity in po dosed Sprague-Dawley rat assessed as reversal of methamphetamine-induced hyperlocomotion administered 60 mins prior to methamphetamine challenge measured for 10 to 80 mins post methamphetamine challenge; format: functional, organism-based
Procedure, shortened: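 Rats were dosed orally with test compound (1–10 mg/kg) or vehicle 60 min before methamphetamine (0.1 mg/kg, ip). Locomotor activity was recorded for 80 min starting 10 min after the methamphetamine injection. Values are mean ± SEM, n = 6.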

[12] = Ratio of drug level in brain to plasma in rat; format: ADME; details: brain and plasma, read-out: BPR
[13] = biological target: T6, Muscarinic acetylcholine receptor M5 (Homo sapiens) (UniProt P08912); assay: Agonist activity at human muscarinic acetylcholine receptor M5 expressed in CHO cells assessed as calcium mobilization at 10 uM by FLIPR assay relative to acetylcholine; format: functional, cell-based
T6 sequence (whole entry): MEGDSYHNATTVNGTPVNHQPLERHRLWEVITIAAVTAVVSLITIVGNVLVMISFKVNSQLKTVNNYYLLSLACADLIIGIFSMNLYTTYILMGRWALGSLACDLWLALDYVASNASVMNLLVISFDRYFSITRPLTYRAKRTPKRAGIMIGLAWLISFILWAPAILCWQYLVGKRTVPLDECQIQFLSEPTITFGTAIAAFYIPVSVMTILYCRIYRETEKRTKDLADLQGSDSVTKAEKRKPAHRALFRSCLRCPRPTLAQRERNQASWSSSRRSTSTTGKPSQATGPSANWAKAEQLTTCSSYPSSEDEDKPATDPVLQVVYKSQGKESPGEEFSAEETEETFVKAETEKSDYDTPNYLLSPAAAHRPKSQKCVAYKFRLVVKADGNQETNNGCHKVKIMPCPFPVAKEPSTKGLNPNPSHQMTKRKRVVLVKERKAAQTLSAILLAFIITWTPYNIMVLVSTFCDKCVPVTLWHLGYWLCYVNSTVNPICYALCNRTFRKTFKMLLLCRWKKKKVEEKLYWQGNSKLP

[14] = biological target: Histamine H1 receptor (Homo sapiens) (UniProt P35367); assay: Binding affinity to human histamine H1 receptor at 3 uM by radioligand displacement assay relative to control
[15] = biological target: T7, Muscarinic acetylcholine receptor M1 (Homo sapiens, UniProt P11229); assay: Agonist activity at human muscarinic acetylcholine receptor M1 expressed in CHO cells assessed as calcium mobilization by FLIPR assay; format: functional, cell-based
T7 sequence (P11229 whole entry): T2 sequence (whole entry)

[16] = biological target: T2, Muscarinic acetylcholine receptor M1 (Homo sapiens); assay: Intrinsic activity at human muscarinic acetylcholine receptor M1 expressed in CHO cells assessed as calcium mobilization by FLIPR assay relative to acetylcholine; format: functional, cell-based

Chain of Voltage-gated inwardly rectifying potassium channel KCNH2 (Q12809 whole entry): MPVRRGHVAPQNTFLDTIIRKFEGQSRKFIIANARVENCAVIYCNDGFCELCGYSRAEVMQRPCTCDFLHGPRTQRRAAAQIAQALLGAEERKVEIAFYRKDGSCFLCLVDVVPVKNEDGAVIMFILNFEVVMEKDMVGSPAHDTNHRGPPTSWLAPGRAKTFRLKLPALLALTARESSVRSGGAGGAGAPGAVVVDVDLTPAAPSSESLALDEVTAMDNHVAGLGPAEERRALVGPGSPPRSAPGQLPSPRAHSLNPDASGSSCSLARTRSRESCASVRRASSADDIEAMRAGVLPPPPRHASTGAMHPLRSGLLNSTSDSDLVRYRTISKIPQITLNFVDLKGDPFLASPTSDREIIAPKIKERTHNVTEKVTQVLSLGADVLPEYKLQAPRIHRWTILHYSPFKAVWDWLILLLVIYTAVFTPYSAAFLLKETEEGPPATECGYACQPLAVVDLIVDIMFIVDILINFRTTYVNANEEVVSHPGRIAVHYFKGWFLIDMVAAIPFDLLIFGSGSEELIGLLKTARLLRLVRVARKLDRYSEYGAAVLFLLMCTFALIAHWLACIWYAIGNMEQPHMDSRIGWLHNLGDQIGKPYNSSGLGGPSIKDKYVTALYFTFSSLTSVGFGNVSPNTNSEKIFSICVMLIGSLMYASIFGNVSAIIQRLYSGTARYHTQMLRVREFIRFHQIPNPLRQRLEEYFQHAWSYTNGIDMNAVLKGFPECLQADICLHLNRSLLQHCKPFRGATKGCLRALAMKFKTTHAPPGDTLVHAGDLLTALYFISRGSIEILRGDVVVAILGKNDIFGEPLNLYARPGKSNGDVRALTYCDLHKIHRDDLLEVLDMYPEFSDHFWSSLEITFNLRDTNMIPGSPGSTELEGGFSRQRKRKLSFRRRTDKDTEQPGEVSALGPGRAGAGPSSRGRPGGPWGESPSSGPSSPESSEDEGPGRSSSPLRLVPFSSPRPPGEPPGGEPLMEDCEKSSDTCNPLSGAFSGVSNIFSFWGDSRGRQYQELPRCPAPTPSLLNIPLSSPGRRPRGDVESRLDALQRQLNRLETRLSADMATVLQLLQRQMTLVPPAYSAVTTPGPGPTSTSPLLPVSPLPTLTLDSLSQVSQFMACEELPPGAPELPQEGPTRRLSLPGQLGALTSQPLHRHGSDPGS
Chain of Muscarinic acetylcholine receptor M3 (Homo sapiens) (P20309 whole entry, looked up): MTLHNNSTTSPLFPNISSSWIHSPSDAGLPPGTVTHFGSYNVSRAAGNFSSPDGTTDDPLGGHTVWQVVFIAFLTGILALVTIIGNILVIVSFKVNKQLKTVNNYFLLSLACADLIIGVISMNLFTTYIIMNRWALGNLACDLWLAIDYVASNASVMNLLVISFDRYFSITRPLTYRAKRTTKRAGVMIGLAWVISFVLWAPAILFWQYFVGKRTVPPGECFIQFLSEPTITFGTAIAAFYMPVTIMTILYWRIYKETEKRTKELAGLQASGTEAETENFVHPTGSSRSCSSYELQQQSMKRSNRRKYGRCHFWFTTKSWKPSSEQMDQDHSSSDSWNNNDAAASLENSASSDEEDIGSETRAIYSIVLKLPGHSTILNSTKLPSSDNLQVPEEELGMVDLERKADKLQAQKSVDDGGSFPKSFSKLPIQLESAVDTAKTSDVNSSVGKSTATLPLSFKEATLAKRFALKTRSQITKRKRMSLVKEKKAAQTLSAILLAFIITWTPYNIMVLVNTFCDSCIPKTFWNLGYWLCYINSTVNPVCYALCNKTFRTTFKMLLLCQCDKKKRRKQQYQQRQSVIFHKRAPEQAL
Chain of Histamine H1 receptor (Homo sapiens) (P35367 whole entry): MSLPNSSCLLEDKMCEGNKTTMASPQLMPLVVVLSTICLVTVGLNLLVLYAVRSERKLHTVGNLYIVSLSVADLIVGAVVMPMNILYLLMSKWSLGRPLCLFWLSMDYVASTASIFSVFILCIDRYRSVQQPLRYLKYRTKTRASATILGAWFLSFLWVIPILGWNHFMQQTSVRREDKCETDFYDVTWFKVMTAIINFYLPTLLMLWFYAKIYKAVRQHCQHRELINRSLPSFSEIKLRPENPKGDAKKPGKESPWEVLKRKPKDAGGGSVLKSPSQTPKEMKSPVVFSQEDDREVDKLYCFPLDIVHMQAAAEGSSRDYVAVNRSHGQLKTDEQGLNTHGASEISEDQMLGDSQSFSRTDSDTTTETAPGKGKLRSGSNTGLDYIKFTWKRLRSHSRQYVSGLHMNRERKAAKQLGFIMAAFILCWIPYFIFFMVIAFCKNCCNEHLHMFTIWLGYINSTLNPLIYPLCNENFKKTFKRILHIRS
Chain of D(2) dopamine receptor (Homo sapiens) (P14416 whole entry): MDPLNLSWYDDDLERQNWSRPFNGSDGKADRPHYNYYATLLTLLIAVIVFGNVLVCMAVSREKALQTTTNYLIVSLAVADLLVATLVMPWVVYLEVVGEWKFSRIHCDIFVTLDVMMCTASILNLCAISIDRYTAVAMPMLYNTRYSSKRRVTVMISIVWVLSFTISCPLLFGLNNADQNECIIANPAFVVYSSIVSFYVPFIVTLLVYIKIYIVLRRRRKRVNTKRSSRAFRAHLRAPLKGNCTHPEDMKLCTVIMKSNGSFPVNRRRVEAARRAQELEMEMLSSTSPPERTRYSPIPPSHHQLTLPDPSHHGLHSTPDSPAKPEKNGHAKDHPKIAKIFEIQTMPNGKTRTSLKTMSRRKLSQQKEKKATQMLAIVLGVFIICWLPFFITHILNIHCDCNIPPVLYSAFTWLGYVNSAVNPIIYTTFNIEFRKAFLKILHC

| Emax [1] | SMILES | Emax [2] | Emax [3] | Emax [4] | IC50 [5] | EC50 [10] | Intrinsic activity [11] | Emax [13] | also measured |
| --- | --- | --- | --- | --- | --- | --- | --- | --- | --- |
| 2% | CC1(CN2CCC3(CC2)CN(S(C)(=O)=O)c2ncccc23)CCN(C(=O)OC(C)(C)C)CC1 | – | – | – | – | – | – | – | – |
| 52% | COC(=O)N1CCC(C)(CN2CCC3(CC2)CN(S(C)(=O)=O)c2ncccc23)CC1 | 3% | 2% | 1% | – | – | – | – | – |
| 3% | CC(C)OC(=O)N1CCC(C)(CN2CCC3(CC2)CN(S(C)(=O)=O)c2ncccc23)CC1 | – | – | – | 2750 nM | – | – | – | – |

The remaining lines, values behind:

| SMILES | Emax [1] | Emax [2] | Emax [3] | Emax [4] | IC50 [5] | EC50 [10] | Intrinsic activity [11] | Emax [13] | also measured |
| --- | --- | --- | --- | --- | --- | --- | --- | --- | --- |
| CCOC(=O)N1[C@@H]2CC[C@H]1C[C@H](CN1CCC3(CC1)CN(S(C)(=O)=O)c1ncccc13)C2 | 4% | – | – | – | – | – | – | – | – |
| CCOC(=O)N1CCC(C)(CN2CCC3(CC2)CN(S(C)(=O)=O)c2ncccc23)CC1 | 94% | 5% | 3% | 4% | 3630 nM | 13 nM | 81% | 3% | inhibition [6]: Active; bioavailability [7]: 49%; inhibition [8]: 0%; efflux ratio (P-gp): 0.9; inhibition [9]: 0%; Activity (Rattus norvegicus): Dose-dependent effect; Kp [12]: 0.9; inhibition [14]: 27% |
| CCOC(=O)N1CCC(CN2CCC3(CC2)CN(S(C)(=O)=O)c2ncccc23)CC1 | 88% | 20% | 12% | 7% | 1900 nM | 93 nM | 83% | 3% | EC50 [15]: 352 nM; Intrinsic activity [16]: 59% |
